In PMC5242338 (Molecular imaging and biology : MIB : the official …, 2016):
Where a SMILES comes first, the peptide text is derived from it. Bridges are numbered along the chain shown (N, C = ends). [ ]: non-standard residue; d: D form. The star is where a group is joined. NOTA = O=C(O)CN1CCN(CC(=O)O)CCN(CC(=O)*)CC1; 2Nal = N[C@@H](Cc1ccc2ccccc2c1)C(=O)O; Cit = NC(=O)NCCC[C@H](N)C(=O)O

Tests used:
CHO-CXCR4 and CHO tumors = type: in vivo, mice
CHO-CXCR4 cells = experiment: Cell uptake, internalization and efflux of tracer; type: cell-based, Chinese hamster
How it was run: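 CHO-CXCR4 cells (F-12K, 10 % FBS) seeded at 1×10^5/well and given 11.1 kBq (0.3 µCi) tracer at 37 °C for 5–120 min. Blocking used 10 µg/well (22 µM) unlabeled peptide for 2 h. Cells were washed twice with cold PBS, lysed in 0.1 M NaOH and γ-counted. For internalization, an extra 1 min wash in 50 mM glycine/0.1 M NaCl, pH 2.8, was added. For efflux, cells were loaded for 2 h, then given tracer-free medium. Values are % of added activity, mean of three experiments ± SD.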

in vivo = experiment: in vivo; design: species or system mice; details: mouse, iv, 100 uCi/mouse, total radioactivity

Compound: N=C(N)NCCC[C@H](NC(=O)[C@@H]1CSSC[C@H](NC(=O)[C@H](Cc2ccc3ccccc3c2)NC(=O)[C@H](CCCNC(=N)N)NC(=O)[C@H](CCCNC(=N)N)NC(=O)CN2CCN(CC(=O)O)CCN(CC(=O)O)CC2)C(=O)N[C@@H](Cc2ccc(O)cc2)C(=O)N[C@@H](CCCNC(N)=O)C(=O)N[C@@H](CCCCN)C(=O)N[C@H](CCCCN)C(=O)N2CCC[C@H]2C(=O)N[C@@H](Cc2ccc(O)cc2)C(=O)N[C@@H](CCCNC(=N)N)C(=O)N[C@@H](CCCNC(N)=O)C(=O)N1)C(N)=O [Al[^18F]NOTA-T140] ({NOTA}-RR[2Nal]CY[Cit]K[dK]PYR[Cit]CR-NH2; disulfide 4-13)
- reduction in CHO-CXCR4 tumor uptake on blocking (CHO-CXCR4 and CHO tumors; co-injection of 100 µg unlabeled peptide, PET 1 h post-injection): 50–60%
- change of tracer uptake in the bone on blocking (CHO-CXCR4 and CHO tumors; mouse, in vivo): significantly reduced
- cell uptake with blocking by unlabeled peptide (CHO-CXCR4 cells; 2 h, 10 µg/well (22 µM) unlabeled peptide): 5.11±0.35%
- share of the uptake due to internalization (CHO-CXCR4 cells; 2 h, acid wash (glycine pH 2.8) removes surface-bound tracer): ~50%
- efflux from the cells (CHO-CXCR4 cells; after 2 h loading at 37 °C, medium replaced): slow
- tissue uptake at 2 h (in vivo; biodistribution: bone): 2.95 ± 0.74 %ID/g
- tissue uptake at 2 h (in vivo; biodistribution: kidneys): 32.8 ± 2.62 %ID/g
- tissue uptake at 2 h (in vivo; biodistribution: liver): 34.2 ± 4.98 %ID/g
- tissue uptake at 2 h (in vivo; biodistribution: spleen): 6.37 ± 1.18 %ID/g
